How the values were obtained:
male Sprague-Dawley rats [1] = experiment: Locomotor activity; assay type: in vivo, rat; details: i.v., lowest dose with increase, during microdialysis
Outline: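 Ambulation and stereotypy were counted by photobeam breaks in the same rats during nucleus accumbens microdialysis. The rats received two sequential i.v. injections 60 min apart, the second threefold higher (0.1/0.3 or 1.0/3.0 mg/kg), or saline (1 ml/kg), and were monitored through the 120-min post-injection period.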

[2] = tested on: extracellular 5-HT in the nucleus accumbens; experiment: In vivo microdialysis, 5-HT; design: species or system rat; details: i.v.
Outline: (§1)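 Male Sprague-Dawley rats (300–400 g) were anesthetized with ketamine/xylazine (75/5 mg/kg i.p.) and fitted with a jugular catheter and a guide cannula aimed at the nucleus accumbens. After three stable baseline samples, they received two i.v. doses 60 min apart, the second threefold higher (0.1 then 0.3, or 1.0 then 3.0 mg/kg); controls received saline (1 ml/kg). Dialysate was collected every 20 min for 120 min. Probe placement was verified histologically. Data were expressed as % baseline and analysed by two-way ANOVA with Bonferroni tests.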

[3] = tested on: extracellular dopamine in the nucleus accumbens; experiment: In vivo microdialysis, dopamine; design: species or system rat; details: for dose producing a significant increase in extracellular dopamine: i.v., nucleus accumbens microdialysis, vs saline
Outline: as §1

male Sprague-Dawley rats [4] = experiment: Intravenous self-administration; assay type: in vivo, rat; details: for acquisition of self-administration (rats showing clear evidence): FR1, 10 days, 2-h sessions; for i.v. dose supporting peak responding: dose-effect testing after training on the same enantiomer, discussion; for dose of peak (highest) responding in dose-effect testing: i.v., after acquisition, results section; for active nose-poke responding over 10 days of extinction: saline substituted for drug
Outline: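 Rats on a reverse light cycle were catheterized in the jugular vein under ketamine/xylazine (80/9.6 mg/kg i.p.) and recovered for at least 7 days. Active nose-pokes (side counterbalanced) were reinforced on FR1 with an i.v. infusion, each followed by a 20-s timeout, in 2-h sessions. Acquisition ran at least 10 days at 0.03 or 0.3 mg/kg/inj. Three further doses were then given in non-systematic order, 3 days each, averaging days 2–3. Saline substitution for 10 days followed. Analysis used a linear mixed-effects model.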

male Sprague-Dawley rats [5] = experiment: Telemetric assessment of blood pressure; assay type: in vivo, rat; details: s.c.; for ED50 blood pressure: mean over 3-h session, halfway point 109.5 mm Hg, 95% CI given in text
male Sprague-Dawley rats [6] = experiment: Telemetric assessment of body temperature; assay type: in vivo, rat; details: s.c., telemetry, data not shown
Outline: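 In telemetry-implanted rats adapted to the chambers and to s.c. injection, body temperature was sampled for 10 s each minute for 3 h and averaged across the session. Doses were 0.3–3.0 mg/kg or 3.0–30 mg/kg s.c., in non-systematic order, at most twice weekly. One-way ANOVA with Dunnett's test compared each dose with control.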

NET [7] = target: NET (Rattus norvegicus, UniProt Q63380); experiment: Inhibition of [3H]norepinephrine uptake in rat brain synaptosomes; assay type: biochemical
Sequence of NET (Rattus norvegicus, UniProt Q63380) (Q63380 1-617): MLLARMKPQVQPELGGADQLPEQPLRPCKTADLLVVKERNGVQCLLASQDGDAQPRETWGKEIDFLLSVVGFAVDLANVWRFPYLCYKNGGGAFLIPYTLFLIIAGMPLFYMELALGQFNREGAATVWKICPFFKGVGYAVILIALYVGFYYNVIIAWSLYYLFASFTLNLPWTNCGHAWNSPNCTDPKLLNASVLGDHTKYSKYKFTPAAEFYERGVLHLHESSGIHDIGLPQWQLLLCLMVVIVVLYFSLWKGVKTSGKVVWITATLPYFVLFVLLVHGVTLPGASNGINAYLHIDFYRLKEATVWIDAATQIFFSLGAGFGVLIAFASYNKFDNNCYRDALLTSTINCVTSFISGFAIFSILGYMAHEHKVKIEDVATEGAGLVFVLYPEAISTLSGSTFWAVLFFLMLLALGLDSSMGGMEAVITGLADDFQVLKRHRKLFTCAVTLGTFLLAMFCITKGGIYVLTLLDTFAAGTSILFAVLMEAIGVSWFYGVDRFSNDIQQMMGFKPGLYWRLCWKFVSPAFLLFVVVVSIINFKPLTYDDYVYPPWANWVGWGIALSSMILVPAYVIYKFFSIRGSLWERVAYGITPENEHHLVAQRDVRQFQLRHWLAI

DAT [8] = target: DAT (Rattus norvegicus, UniProt P23977); experiment: Inhibition of [3H]dopamine uptake in rat brain synaptosomes; assay type: biochemical
Sequence of DAT (Rattus norvegicus, UniProt P23977) (P23977 whole entry): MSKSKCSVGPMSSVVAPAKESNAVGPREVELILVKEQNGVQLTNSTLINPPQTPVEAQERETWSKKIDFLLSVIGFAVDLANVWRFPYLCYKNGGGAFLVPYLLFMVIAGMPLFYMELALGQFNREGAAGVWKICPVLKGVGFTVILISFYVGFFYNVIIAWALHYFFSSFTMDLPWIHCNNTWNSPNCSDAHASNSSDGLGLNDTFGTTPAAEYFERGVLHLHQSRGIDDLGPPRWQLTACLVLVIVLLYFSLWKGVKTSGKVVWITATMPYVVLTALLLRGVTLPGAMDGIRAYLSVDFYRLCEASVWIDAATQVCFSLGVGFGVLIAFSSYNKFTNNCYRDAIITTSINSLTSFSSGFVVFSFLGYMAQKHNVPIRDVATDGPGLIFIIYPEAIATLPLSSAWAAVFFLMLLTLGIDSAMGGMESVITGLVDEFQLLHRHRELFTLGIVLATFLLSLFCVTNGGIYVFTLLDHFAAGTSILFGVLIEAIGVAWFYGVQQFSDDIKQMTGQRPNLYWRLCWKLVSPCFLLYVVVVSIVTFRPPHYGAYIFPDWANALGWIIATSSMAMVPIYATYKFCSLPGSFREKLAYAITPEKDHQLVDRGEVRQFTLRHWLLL

NET [9] = details: range given for DAT and NET together; cited from earlier work
rats = details: progressive ratio schedule, rats trained with racemic MDPV; cited from earlier work
[10] = tested on: mice trained to discriminate cocaine from saline; details: cited from earlier work
DAT [11] = details: range given for DAT and NET together; cited from earlier work
[12] = uptake inhibition, rat brain synaptosomes

SMILES | dose increasing overall activity and stereotypy (male Sprague-Dawley rats [1]) [mg/kg] | dose producing a significant increase in extracellular dopamine [3] [mg/kg] | acquisition of self-administration (rats showing clear evidence) (male Sprague-Dawley rats [4]; 0.03 mg/kg/injection i.v.) | i.v. dose supporting peak responding (male Sprague-Dawley rats [4]) [mg/kg/inj] | dose of peak (highest) responding in dose-effect testing (male Sprague-Dawley rats [4]) [mg/kg/injection] | active nose-poke responding over 10 days of extinction (male Sprague-Dawley rats [4]) | ED50 blood pressure (male Sprague-Dawley rats [5]) [mg/kg] | dose with significant increase in body temperature (male Sprague-Dawley rats [6]) [mg/kg] | other results
CCCC(C(=O)c1ccccc1)N1CCCC1 (stereo not drawn) [R,S-α-PVP, α-pyrrolidinovalerophenone] | 0.3 | – | – | – | – | – | – | – | change in extracellular levels of 5-HT [2]: no changes
CCC[C@H](C(=O)c1ccccc1)N1CCCC1 [R-α-PVP] | 3 | 3 | did not show evidence of acquisition | 0.3 | 0.3 | did not decrease significantly over days of extinction | 5.85 | 10 | size of dopamine increase relative to 0.3 mg/kg S-α-PVP ([3]; 3 mg/kg i.v., nucleus accumbens): less than half; acquisition of self-administration (rats showing clear evidence) (male Sprague-Dawley rats [4]; 0.3 mg/kg/injection i.v.): Six of the 8; times less potent than S-α-PVP (self-administration dose-effect determinations) (male Sprague-Dawley rats [4]; abstract): at least 30 times; fold less potent than racemic α-PVP (self-administration dose-effect function) (male Sprague-Dawley rats [4]; rightward shift of inverted U-shaped function): around 30 fold; fold difference in potency between enantiomers from calculated ED50 values (male Sprague-Dawley rats [5]; blood pressure and heart rate, R- vs S-α-PVP): 20 – 40 fold; times less potent than racemic α-PVP on blood pressure (male Sprague-Dawley rats [5]; from significant doses): approximately 10 times; times less potent than S-α-PVP at NET (NET [7]): 20 times; times less potent than S-α-PVP at DAT (DAT [8]; [12]): 40 times
CCC[C@@H](C(=O)c1ccc2c(c1)OCO2)N1CCCC1 [S-MDPV] | – | – | – | – | – | – | – | – | times more potent than R-MDPV in blocking uptake at NET (NET [9]): 50–100 times; times more potent than the R-isomer in self-administration (rats): about 50 times; times more potent than the R-isomer in substituting for cocaine [10]: about 100 times; times more potent than R-MDPV in blocking uptake at DAT (DAT [11]): 50–100 times
CCC[C@@H](C(=O)c1ccccc1)N1CCCC1 [S-α-PVP] | 0.1 | 0.1 | All 10 | ≤ 0.003 | 0.003 | decreased over the 10 days of extinction | 0.29 | 0.3 | times more potent than racemic on blood pressure (ED50) (male Sprague-Dawley rats [5]): approximately 2 times; times more potent than the racemate at NET (NET [7]): about 2 times; times more potent than cocaine in blocking uptake at DAT (DAT [8]; discussion): about 30 times; times more potent than the racemate at DAT (DAT [8]; [12]): about 2 times

— article PMC7217742 (Addiction biology, 2019)
